One data set has as its system MDA-MB-231. Description: Antiproliferative activity against human MDA-MB-231 cells after 48 hrs by SRB assay. The conditions noted are these: MDA-MB-231, 48 h. Format: functional, cell-based. In a few lines:
(§1)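 SRB assay: 5,000-10,000 cells/well plated, 24 h at 37 °C/5% CO2 before drug; seven concentrations from 100 μM down (two- to ten-fold serial dilutions, DMSO ≤0.1% final) for 48 h; TCA fixation (10% final, 60 min, 4 °C), 0.4% SRB in 1% acetic acid, solubilized in 10 mM Tris base, absorbance 515-564 nm; growth = (Ti−Tz)/(C−Tz)×100; IC50 from sigmoidal variable-slope fit; triplicates, ≥2 independent experiments.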

The subject of data set [1] is MCF7. Description: Antiproliferative activity against human MCF7 cells after 48 hrs by SRB assay. Conditions: MCF7, 48 h. Format: functional, cell-based. In a few lines:
as §1

Data set [2] deals with MCF7. The data set can be described thus: Potency index, ratio of cisplatin IC50 to compound IC50 for antiproliferative activity against human MCF7 cells. The data set is classed as functional.
The test system of data set [3] is MCF7. The data set can be described thus: Cell cycle arrest in human MCF7 cells assessed as DNA content at 2 uM after 6 hrs by BrdU incorporation assay (reference value: 31.6%). Format: functional.
Data set [4] relates to MCF7. Description: Cell cycle arrest in human MCF7 cells assessed as DNA content at 2 uM after 24 hrs by BrdU incorporation assay (reference value: 32.9%). Format: functional.
In data set [5] the target is T1, Serine/threonine-protein kinase Chk1 (Homo sapiens) (UniProt O14757).
T1 sequence (whole entry): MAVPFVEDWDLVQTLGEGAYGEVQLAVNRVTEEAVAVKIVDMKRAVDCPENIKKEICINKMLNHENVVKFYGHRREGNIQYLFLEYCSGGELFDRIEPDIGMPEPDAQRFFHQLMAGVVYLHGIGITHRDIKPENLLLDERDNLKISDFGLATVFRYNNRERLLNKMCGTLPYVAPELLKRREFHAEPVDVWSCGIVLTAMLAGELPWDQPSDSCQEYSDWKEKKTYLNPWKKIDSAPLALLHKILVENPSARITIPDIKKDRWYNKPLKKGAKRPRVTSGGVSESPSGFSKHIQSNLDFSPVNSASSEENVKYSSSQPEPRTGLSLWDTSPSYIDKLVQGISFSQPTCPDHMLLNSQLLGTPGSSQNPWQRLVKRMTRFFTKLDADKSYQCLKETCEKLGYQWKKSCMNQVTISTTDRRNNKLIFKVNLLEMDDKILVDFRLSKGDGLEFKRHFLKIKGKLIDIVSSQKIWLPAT
The data set can be described thus: Induction of CHK1 phosphorylation at S298 residue in human MCF7 cells at 2 uM after 12 to 48 hrs by Western blot method. Format: cell-based.

In data set [6] the target is Serine/threonine-protein kinase mTOR (Homo sapiens) (UniProt P42345). Description: Inhibition of mTOR pathway in human MCF7 cells assessed as reduction in S6K phosphorylation at Thr389 residue at 2 uM after 6 hrs by Western blot method. The data set is classed as cell-based.
The target is the same in data set [7]. Description: Inhibition of mTOR pathway in human MCF7 cells assessed as reduction in S6K phosphorylation at Thr389 residue at 2 uM after 24 hrs by Western blot method. Format: cell-based.
Data set [8] has the same target. Description: Inhibition of mTOR pathway in human MCF7 cells assessed as reduction in S6K phosphorylation at Ser371 residue at 2 uM after 6 to 24 hrs by Western blot method. The data set is classed as cell-based.
Data set [9] is described as follows: Selectivity index, ratio of compound concentration for cell killing activity in human MCF10A cells to compound concentration for cell killing activity in human NCI-H1975 cells. The data set is classed as toxicity, cell-based. The conditions noted are these: MCF10A cells versus NCI-H1975 cells, read-out: Selectivity Index.

Calls of active or inactive are those of the source. No cut-off for these calls is given here.

On to `COc1ccc2nc3cc(Cl)ccc3c(NCCCN3C(=O)CCSC3c3cccs3)c2c1` (stereo not given), for which the values for the 50% inhibitory concentration (IC50) with MDA-MB-231 and with MCF7 [1] were 2.8 µM and 0.69 µM, respectively. Besides, the “Ratio IC50” value with MCF7 [2] is listed as 37.3. Moreover, the Activity is recorded as 3.7% in the data set with MCF7 [3] and 0.7% in the data set with MCF7 [4]. Moreover, the outcome in data set [5] was inactive. Besides, the inhibition result in data set [6] and in [8] was “inactive” each time. Further, the inhibition result in data set [7] is “Active”. In addition, the selectivity ratio in data set [9] is 3 to 6.

Source of the values: ChEMBL document CHEMBL4138245, “Design and synthesis of novel quinacrine-[1,3]-thiazinan-4-one hybrids for their anti-breast cancer activity” (Eur J Med Chem, 2018).
